A selection: hits, their analogues and other compounds. The true share with any hit is near 3.1%.
F508del corr: CFTR F508del correction in bronchial cells | CFBE cells, YFP halide quenching; stimulated with forskolin plus potentiator P3; % fluorescence drop versus neutral controls | activity (quench increase), % at 7.58 µM | hit rate 0.36% among 350,000;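 active = mean added fluorescence quench of at least 8% versus neutral control, with both replicates also reaching 8%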;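 note: cells transiently co-express mutant CFTR-F508del with the halide-sensitive YFP; corrector assay measuring rescue of mutant channel to the surface after 24 h compound exposure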
SIRT5 block: blocks human SIRT5 desuccinylation of peptide; Q9NXA8; Purified SirT5, succinyl-peptide AMC, trypsin-coupled fluorescence; inhibition, % at 15 µM; hit rate 1.1% among 330,000; AID 652115; in the data active = inhibition above about 15%
Target sequence (Q9NXA8 whole entry, looked up): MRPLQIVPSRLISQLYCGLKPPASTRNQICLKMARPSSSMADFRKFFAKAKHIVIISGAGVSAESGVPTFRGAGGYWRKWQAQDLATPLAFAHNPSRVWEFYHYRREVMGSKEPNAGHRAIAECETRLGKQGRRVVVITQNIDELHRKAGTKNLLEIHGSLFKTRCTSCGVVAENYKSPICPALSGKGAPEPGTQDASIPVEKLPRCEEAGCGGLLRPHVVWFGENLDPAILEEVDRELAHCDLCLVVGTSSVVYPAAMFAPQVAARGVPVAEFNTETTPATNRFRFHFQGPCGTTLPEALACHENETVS
S100A4 inh HTS: inhibitors of human S100A4 binding to myosin IIA peptide; P26447; S100A4/TAMRA-MyoIIA peptide fluorescence polarization; inhibition, % at 10.7 µM; hit rate 0.14% among 360,000;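 active = mean inhibition of at least 70% across replicates, with every replicate also reaching that level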
Target sequence (P26447 whole entry, looked up): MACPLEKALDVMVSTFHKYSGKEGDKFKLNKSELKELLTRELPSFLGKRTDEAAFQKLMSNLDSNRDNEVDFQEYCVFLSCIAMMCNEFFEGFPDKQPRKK
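Test system: S100A4 monomer protein; Medium: HEPES pH 7.2 with CaCl2, KCl, NaCl, DTT, Triton; Probe or stimulus: TAMRA-labelled myosin IIA heavy-chain peptide probe, 5 nM; Doses: one dose per compound; Times: polarization read 5 min after assay mix addition, stable 5–60 min; Benchmarks: neutral control DMSO, positive control TFP.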
Ecoli rRNA inh: inhibits bacterial ribosomal RNA function over humanized ribosomes; E. coli WT GFP vs humanized-ribosome RFP mutants, fluorescence, 24 h; stronger effect = lower value; DMSO median 0, no signal -100; GFP signal change (wild-type ribosome), % (no concentration beside the values); hit rate 1.6% among 350,000; AID 720706;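 active = significant combined selectivity score with lowered wild-type GFP, culture density cut under 30%, mutant RFP and density less affected; inactive = any of these conditions unmet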
ERAP1 inh: inhibitors of human ERAP1 aminopeptidase; Q9NZ08; recombinant ERAP1, Leu-AMC fluorescence, 60 min; inhibition, % at 10.7 µM; hit rate 0.15% among 340,000;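 active = mean replicate inhibition of at least 30%, or all replicates individually reaching that 30% level; inactive = mean below 30% and not every replicate reaching it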
Numbers stand for hits.

How did CC1Cc2cc(/C=C3/SC(=S)NC3=O)ccc2O1 (stereo unspecified) do in these assays?
F508del corr: inactive; SIRT5 block: inactive; S100A4 inh HTS: inactive; Ecoli rRNA inh: -20; ERAP1 inh: inactive

What do the screens show for `CCOc1ccc(NC(=O)C2C(c3ccccc3)C2(Cl)Cl)cc1` (stereo unspecified)?
F508del corr: inactive; SIRT5 block: inactive; S100A4 inh HTS: inactive; Ecoli rRNA inh: inactive; ERAP1 inh: inactive

How did CCCS(=O)(=O)c1c(S(=O)(=O)CCC)c2ccc(C(N)=O)cn2c1C(=O)c1ccc(F)cc1 do in these assays?
F508del corr: inactive; SIRT5 block: inactive; S100A4 inh HTS: inactive; Ecoli rRNA inh: inactive; ERAP1 inh: inactive

How did CC(=O)N(C)C[C@@H]1Oc2cc(C#CC(C)(C)O)ccc2S(=O)(=O)N([C@@H](C)CO)C[C@H]1C do in these assays?
F508del corr: inactive; SIRT5 block: inactive; S100A4 inh HTS: inactive; Ecoli rRNA inh: inactive; ERAP1 inh: inactive

How did COCC(=O)N1C[C@@H]2[C@H](c3ccccc31)[C@H](CO)N2C(=O)C1CCCCC1 do in these assays?
F508del corr: inactive; SIRT5 block: inactive; Ecoli rRNA inh: inactive

What do the screens show for `O=C(C[C@@H]1CC[C@H]2[C@@H](COC[C@@H](O)CN2CC2CCCCC2)O1)NCc1ccc(F)cc1`?
F508del corr: inactive; SIRT5 block: inactive; S100A4 inh HTS: 116; Ecoli rRNA inh: inactive; ERAP1 inh: inactive

Results for CC(=O)N(C)C[C@H]1Oc2ncc(-c3ccc(C#N)cc3)cc2C(=O)N([C@H](C)CO)C[C@@H]1C ?
F508del corr: inactive; SIRT5 block: inactive; S100A4 inh HTS: inactive; Ecoli rRNA inh: inactive; ERAP1 inh: inactive

Results for COc1ccc(S(=O)(=O)N[C@@H]2CC[C@H](CCNC(=O)CN3CCOCC3)O[C@@H]2CO)cc1 ?
F508del corr: inactive; SIRT5 block: inactive; S100A4 inh HTS: inactive; Ecoli rRNA inh: inactive; ERAP1 inh: inactive

How did CC1(C(=O)NS(=O)(=O)c2ccc(C#N)cc2)CCN1C(=O)C1(c2ccc(Cl)cc2)CCC1 (stereo unspecified) do in these assays?
F508del corr: inactive; SIRT5 block: inactive; S100A4 inh HTS: inactive; Ecoli rRNA inh: inactive; ERAP1 inh: inactive

Results for O=C(N/N=C\c1cc(Br)ccc1O)c1ccc(S(=O)(=O)N2CCCCC2)cc1 ?
F508del corr: 16.9; SIRT5 block: inactive; S100A4 inh HTS: inactive; Ecoli rRNA inh: inactive; ERAP1 inh: inactive

What do the screens show for `Cc1ccc(OCCNC(=O)C2CCCCC2)cc1`?
F508del corr: inactive; SIRT5 block: 19; S100A4 inh HTS: inconclusive; Ecoli rRNA inh: inactive; ERAP1 inh: inactive

How did Cc1ccccc1CN1CCc2c(OCC(=O)N3CCCCC3)cccc2C1=O do in these assays?
F508del corr: inactive; SIRT5 block: inactive; S100A4 inh HTS: inactive; Ecoli rRNA inh: -25.3; ERAP1 inh: inactive

What do the screens show for `Cc1ccc(-c2nnc(N3CCN(C(=O)COc4cccc(C)c4)CC3)c3ccccc23)cc1`?
F508del corr: inactive; SIRT5 block: inactive; S100A4 inh HTS: inactive; Ecoli rRNA inh: -33.2; ERAP1 inh: inactive

How did O=C(C[C@H]1C[C@H]2c3cc(NC(=O)Cc4ccncc4)ccc3O[C@H]2[C@H](CO)O1)NCc1ccccn1 do in these assays?
F508del corr: inactive; SIRT5 block: inactive; S100A4 inh HTS: 96.3; Ecoli rRNA inh: inactive

Results for COC(=O)C[C@@H]1C[C@H]2c3cc(NC(=O)Cc4ccncc4)ccc3O[C@H]2[C@H](CO)O1 ?
F508del corr: inactive; SIRT5 block: 15.3; S100A4 inh HTS: inactive; Ecoli rRNA inh: inactive; ERAP1 inh: inactive

How did NS(=O)(=O)c1ccc(NC(=O)COC(=O)/C(=C/c2cccs2)c2cccs2)cc1 do in these assays?
F508del corr: inactive; SIRT5 block: inactive; S100A4 inh HTS: inactive; Ecoli rRNA inh: -18.4

Results for CC(C)NC(=O)Nc1n[nH]c(Nc2ccc(Cl)cc2)n1 ?
F508del corr: inactive; SIRT5 block: inactive; S100A4 inh HTS: inactive; Ecoli rRNA inh: -18; ERAP1 inh: inactive

How did CO[C@H]1CN(C)C(=O)c2ccc(NC(=O)NC(C)C)cc2OC[C@H](C)N(Cc2ccccc2)C[C@H]1C do in these assays?
F508del corr: inactive; SIRT5 block: 23; S100A4 inh HTS: inactive; Ecoli rRNA inh: inactive; ERAP1 inh: inactive

Results for COc1cc(/C=C(/C#N)C(=O)Nc2cc(C(F)(F)F)ccc2Cl)ccc1OCC(=O)Nc1cccc(C(F)(F)F)c1 ?
F508del corr: inactive; SIRT5 block: 16.2; S100A4 inh HTS: inactive; Ecoli rRNA inh: inactive; ERAP1 inh: inactive

What do the screens show for `O=c1oc(=S)oc2c1[C@H](c1ccc(Cl)cc1)O[C@H](C1CCCC1)C2`?
F508del corr: inactive; SIRT5 block: inactive; S100A4 inh HTS: inactive; Ecoli rRNA inh: inactive; ERAP1 inh: inactive

Screening results: PubChem, Broad Institute
